According to ChEMBL document CHEMBL1155099, “Natural products in parallel synthesis: triazole libraries of nonactic acid” (2008):
Active and inactive are the calls of the source.

Tests used:
Type in all cases: functional, organism-based
Bacillus anthracis = test: Antibacterial activity against Bacillus anthracis at 1mM by almar blue dye reduction assay
Bacillus cereus = test: Antibacterial activity against Bacillus cereus at 1 mM by almar blue dye reduction assay
In short: (§1)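 Single-point primary screen at 1 mM using Alamar Blue dye reduction as the growth read-out.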

Bacillus subtilis = test: Antibacterial activity against Bacillus subtilis at 1 mM by almar blue dye reduction assay; in short: as §1
Staphylococcus aureus = test: Antibacterial activity against Staphylococcus aureus at 1 mM by almar blue dye reduction assay; in short: as §1
Escherichia coli = test: Antibacterial activity against Escherichia coli at 1 mM by almar blue dye reduction assay; in short: as §1
Pseudomonas aeruginosa = test: Antibacterial activity against Pseudomonas aeruginosa at 1 mM by almar blue dye reduction assay; in short: as §1
Candida albicans = test: Antifungal activity against Candida albicans at 1 mM by almar blue dye reduction assay; in short: as §1
Cryptococcus neoformans = test: Antifungal activity against Cryptococcus neoformans at 1 mM by almar blue dye reduction assay; in short: as §1
Saccharomyces cerevisiae = test: Antifungal activity against Saccharomyces cerevisiae at 1 mM by almar blue dye reduction assay; in short: as §1

Measured: Activity

C[C@H](C[C@@H]1CC[C@H]([C@@H](C)C(=O)N2CCN(CC3CCCO3)CC2)O1)n1cc(C#Cc2ccc(Oc3ccccc3)cc2)nn1 (stereo partly drawn)
inactive: all assays above

CCN(CC)C(=O)[C@H](C)[C@H]1CC[C@@H](C[C@@H](C)n2cc(C#CCN(C)CCc3ccccc3)nn2)O1
inactive: all assays above

CCN(CC)C(=O)[C@H](C)[C@H]1CC[C@@H](C[C@@H](C)n2cc(C#Cc3ccc(Oc4ccccc4)cc3)nn2)O1
inactive: all assays above

COCCNCC#Cc1cn([C@H](C)C[C@@H]2CC[C@H]([C@@H](C)C(=O)N3CCN(CC4CCCO4)CC3)O2)nn1 (stereo partly drawn)
inactive: all assays above

COc1ccc(OCC#Cc2cn([C@H](C)C[C@@H]3CC[C@H]([C@@H](C)C(=O)N4CCN(CC5CCCO5)CC4)O3)nn2)cc1 (stereo partly drawn)
inactive: all assays above

CCOC(=O)C#Cc1cn([C@H](C)CC2CCC([C@@H](C)C(=O)NC(C)C)O2)nn1 (single isomer, unassigned)
inactive: all assays above

CCN(CC)C(=O)[C@H](C)[C@H]1CC[C@@H](C[C@@H](C)n2cc(C#CCN(C)C)nn2)O1
inactive: all assays above

CCN(CC)C(=O)[C@H](C)[C@H]1CC[C@@H](C[C@@H](C)n2cc(C#CCN3CCC(c4ccccc4)CC3)nn2)O1
inactive: all assays above

CCN(CC)C(=O)[C@H](C)[C@H]1CC[C@@H](C[C@@H](C)n2cc(C#CCOc3ccc(Br)cc3)nn2)O1
inactive: all assays above

C[C@H](C[C@@H]1CC[C@H]([C@@H](C)C(=O)N2CCN(CC3CCCO3)CC2)O1)n1cc(C#CCOc2ccc(C(F)(F)F)cc2)nn1 (stereo partly drawn)
inactive: all assays above

C[C@H](C[C@@H]1CC[C@H]([C@@H](C)C(=O)N(C)Cc2ccccc2)O1)n1cc(C#CCN2CCN(c3ccccc3)CC2)nn1
inactive: all assays above

C[C@H](C[C@@H]1CC[C@H]([C@@H](C)C(=O)N2CCCC2)O1)n1cc(C#Cc2ccc(-c3ccccc3)cc2)nn1
inactive: all assays above

CCN(CC)C(=O)[C@H](C)[C@H]1CC[C@@H](C[C@@H](C)n2cc(C#CC3=CCCCC3)nn2)O1
inactive: all assays above

CC(C)NC(=O)[C@H](C)C1CCC(C[C@@H](C)n2cc(C#CCOC(=O)OCc3ccccc3)nn2)O1 (single isomer, unassigned)
inactive: all assays above

C[C@H](C[C@H]1CC[C@H]([C@@H](C)C(=O)N2CCCC2)O1)n1cc(C#CCN(C)C)nn1
inactive: all assays above

C[C@H](C[C@@H]1CC[C@H]([C@@H](C)C(=O)N2CCN(CC3CCCO3)CC2)O1)n1cc(C#CCN2CCOCC2)nn1 (stereo partly drawn)
inactive: all assays above

CC(C)NC(=O)[C@H](C)[C@H]1CC[C@@H](C[C@@H](C)n2cc(C#CCCCC#N)nn2)O1
inactive: all assays above
